Only a selection was taken, and hits are over-represented in it overall.
INS-1E ATP HTS = protection of INS-1E cells from cytokine death, primary screen, ATP luminescence, single point; INS-1E cytokine-induced death, 48 h; normalised: neutral wells 0, positive control 100; protection from cytokine-induced ATP loss, % at 10 µM; 20,000 tested, 0.1% active;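 active = mean replicate protection from cytokine-induced ATP loss at least 50% and at least 75% of replicates each reaching 50%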
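Assay system: INS-1E rat cells / Quantity: 8000 cells per well / Medium: RPMI without phenol red, 5% FBS / Probe or stimulus: three-cytokine cocktail (IFN-γ, TNF-α, IL-1β) / Dosing: one compound concentration, pin transfer / Timing: 48 h co-treatment, 10 min post-lysis read / Technique: CellTiter-Glo luminescence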
T cruzi HTS = inhibitors of intracellular Trypanosoma cruzi, primary screen, cell-based, plate reader, single point, set 2. intracellular Trypanosoma cruzi in host cells. activity score (inhibition), % at 5.01 µM. 22,000 tested, 4.9% active; in the data active = activity score above about 55%;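 also: parasites and compound incubated about four days before reading; 0% = median of neutral control wells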
A1 apoptosis 2 = A1 inhibitors via caspase activation, primary screen, cell-based, luminescence, HTS, two replicates; MEF A1-2A-BIM cells, caspase-Glo luminescence, 3 h; percent of clofoctol response, DMSO zero; caspase activation, % (no concentration beside the values); 24,000 tested, under 10 active; AID 2465, 2010; in the data active = caspase activation above about 5.9%
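system = A1-2A-BIM-expressing MEF cells | quantity = 2500 MEF cells/well | dosing = 50 nL compound per well, pinned | schedule = overnight cell settling, then 3 h compound exposure, 37 °C | signal = luminescence from DEVD-luciferin Caspase-Glo reagent, 1:1 in 50 mM HEPES, 1 h RT | read-out = Caspase-3/7 activation, seen as rise in luminescence signal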
Starred values were filed as active, the others as inactive.

How did C[C@@H]1CN([C@H](C)CO)C(=O)c2cc(N(C)C)ccc2O[C@H]1CN(C)Cc1ccc(C(=O)Nc2ccccc2N)cc1 do in these assays?
INS-1E ATP HTS: 31; T cruzi HTS: 63*

How did C[C@@H]1CN([C@H](C)CO)C(=O)Cc2cc(NC(=O)C3CC3)ccc2O[C@H]1CN(C)Cc1ccc(-c2ccccc2)cc1 do in these assays?
INS-1E ATP HTS: -5; T cruzi HTS: 15; A1 apoptosis 2: -1

How did C[C@H](CO)N1C[C@H](C)[C@H](CN(C)Cc2ccncc2)Oc2ncc(-c3cccc(C(F)(F)F)c3)cc2C1=O do in these assays?
T cruzi HTS: 46; A1 apoptosis 2: 0

How did C[C@H](CO)N1C[C@H](C)[C@H](CN(C)S(=O)(=O)c2ccc(F)cc2)Oc2ncc(C#Cc3ccccc3)cc2C1=O do in these assays?
T cruzi HTS: 62*

Results for C[C@H]1CN([C@@H](C)CO)C(=O)Cc2cc(NS(=O)(=O)c3cccs3)ccc2O[C@@H]1CN(C)S(=O)(=O)c1ccc(F)cc1 ?
INS-1E ATP HTS: -2; T cruzi HTS: -7

How did COC(=O)CCCCCCC(=O)N/N=C/c1cc(Br)c(O)c(Br)c1 do in these assays?
INS-1E ATP HTS: 4; T cruzi HTS: -17; A1 apoptosis 2: 1

Results for COc1ccc(NC(=O)Nc2cccc3c2O[C@H](CN(C)Cc2ccc(C(F)(F)F)cc2)[C@@H](C)CN([C@H](C)CO)C3=O)cc1 ?
INS-1E ATP HTS: -13; T cruzi HTS: -3

How did NC(=O)NCC#Cc1ccc2c(c1)[C@]1(C(=O)N2)[C@H](C(=O)N2CCCCCCC2)[C@H]2C(=O)O[C@H](c3ccccc3)[C@H](c3ccccc3)N2[C@@H]1c1ccc(O)cc1 do in these assays?
A1 apoptosis 2: 1

Results for C[C@@H]1CCCCO[C@@H](CN(C)Cc2ccccc2)[C@@H](C)CN([C@H](C)CO)C(=O)c2cc(NC(=O)Nc3cccc4ccccc34)ccc2O1 ?
INS-1E ATP HTS: 1; T cruzi HTS: 57*; A1 apoptosis 2: 0

Results for C#CCNC(=O)C1=C[C@H](c2ccc(C#C)cc2)[C@@H](CCCO)[C@H](OCC)O1 ?
A1 apoptosis 2: -1

Results for C[C@H](CO)N1C[C@H](C)[C@@H](CN(C)Cc2ccc(Oc3ccccc3)cc2)Oc2c(NC(=O)CCCCCC(=O)Nc3ccccc3N)cccc2C1=O ?
A1 apoptosis 2: 0

How did CC(C)=CCC[C@H](C)C/C=N/NC(=O)CCCCCC(=O)NO do in these assays?
A1 apoptosis 2: 0

What do the screens show for `C[C@H](CO)N1C[C@H](C)[C@H](CN(C)CC2CCCCC2)Oc2ccc(NC(=O)Nc3cccc4ccccc34)cc2CC1=O`?
INS-1E ATP HTS: 4; T cruzi HTS: 61*

How did C[C@@H]1CCCCO[C@H](CN(C)CC2CCCCC2)[C@@H](C)CN([C@H](C)CO)C(=O)c2cc(NS(=O)(=O)c3ccc(Cl)cc3)ccc2O1 do in these assays?
INS-1E ATP HTS: -2; T cruzi HTS: 27; A1 apoptosis 2: 0

What do the screens show for `C[C@H](CO)N1C[C@H](C)[C@H](CN(C)CC2CCCCC2)Oc2ccc(NC(=O)Nc3ccc(F)cc3)cc2CC1=O`?
INS-1E ATP HTS: 5; T cruzi HTS: 42; A1 apoptosis 2: 0

Results for C[C@H]1CN([C@@H](C)CO)C(=O)c2cc(NC(=O)Nc3ccc(C(F)(F)F)cc3)ccc2O[C@@H]1CN(C)Cc1ccc(C(F)(F)F)cc1 ?
T cruzi HTS: 72*; A1 apoptosis 2: inconclusive

What do the screens show for `CC(C)(C)/C=N/NC(=O)CCCCCCC(=O)O`?
INS-1E ATP HTS: -8; T cruzi HTS: -8

Results for COCCOC(=O)N1C(=O)[C@@]2(c3cc(C#Cc4ccc(OC)cc4)ccc31)[C@H](C(=O)N1CCCCCCC1)[C@H]1C(=O)O[C@H](c3ccccc3)[C@H](c3ccccc3)N1[C@@H]2c1ccc(O)cc1 ?
A1 apoptosis 2: -1

What do the screens show for `C[C@@H]1CN([C@H](C)CO)C(=O)c2cccc(NC(=O)Nc3ccc(C(F)(F)F)cc3)c2O[C@H]1CN(C)Cc1ccc2c(c1)OCO2`?
INS-1E ATP HTS: -58; T cruzi HTS: 80*; A1 apoptosis 2: -1

How did OC[C@@H]1[C@H]2c3ccccc3OC1(CO)N=C1SCCCN12 do in these assays?
A1 apoptosis 2: 0

What do the screens show for `C[C@@H]1CN([C@@H](C)CO)C(=O)c2cccc(NS(=O)(=O)c3ccc(Cl)cc3)c2O[C@@H]1CN(C)Cc1ccc(Oc2ccccc2)cc1`?
INS-1E ATP HTS: -87; T cruzi HTS: 67*; A1 apoptosis 2: 0

How did O=C(NO)c1cccc(C(=O)N/N=C/c2ccc(N3CCCC3)cc2)c1 do in these assays?
INS-1E ATP HTS: -4; T cruzi HTS: -12; A1 apoptosis 2: -5

Results for O=C(O)CCCCCC(=O)N/N=C/c1ccc(F)cc1 ?
INS-1E ATP HTS: 1; T cruzi HTS: -18; A1 apoptosis 2: 0

Results for O=C(CCCCCC(=O)N/N=C/c1ccc(Br)s1)NO ?
A1 apoptosis 2: 0

What do the screens show for `C[C@@H]1CN([C@@H](C)CO)C(=O)Cc2cc(NC(=O)Nc3cccc4ccccc34)ccc2O[C@@H]1CN(C)Cc1ccc(Cl)c(Cl)c1`?
INS-1E ATP HTS: -62; T cruzi HTS: 65*

Results for C[C@H]1CN([C@@H](C)CO)C(=O)Cc2cc(NC(=O)Cc3cn(C)c4ccccc34)ccc2O[C@@H]1CN(C)Cc1ccc(-c2ccccc2)cc1 ?
INS-1E ATP HTS: -25; T cruzi HTS: 74*

How did C[C@H](CO)N1C[C@H](C)[C@@H](CN(C)CC2CCCCC2)Oc2c(NC(=O)NC3CCCCC3)cccc2C1=O do in these assays?
INS-1E ATP HTS: -13; T cruzi HTS: 23

Results for C[C@@H]1CCCCO[C@H](CN(C)C(=O)Nc2ccc(F)cc2)[C@@H](C)CN([C@H](C)CO)C(=O)c2cc(NC(=O)Nc3ccc(F)cc3)ccc2O1 ?
INS-1E ATP HTS: -3; T cruzi HTS: 59*; A1 apoptosis 2: 0

Results for COc1ccc(NC(=O)Nc2cccc3c2O[C@@H](CN(C)Cc2ccc(C(=O)Nc4ccccc4N)cc2)[C@H](C)CN([C@@H](C)CO)C3=O)cc1 ?
INS-1E ATP HTS: -2; T cruzi HTS: 77*

What do the screens show for `C[C@@H]1CN([C@H](C)CO)C(=O)c2cc(NC(=O)Nc3ccc(C(F)(F)F)cc3)ccc2O[C@@H](C)CCCCO[C@H]1CN(C)Cc1ccc(C(F)(F)F)cc1`?
A1 apoptosis 2: 1

Results for COc1cc(/C=N/NC(=O)CCCCCC(=O)NO)ccc1O ?
A1 apoptosis 2: -1

What do the screens show for `C[C@H](CO)N1C[C@H](C)[C@@H](CN(C)Cc2ccc(-c3ccccc3)cc2)Oc2ccc(NC(=O)Nc3ccc(C(F)(F)F)cc3)cc2CC1=O`?
A1 apoptosis 2: 0

How did C[C@@H]1CCCCO[C@@H](CN(C)Cc2ccc(C(F)(F)F)cc2)[C@@H](C)CN([C@H](C)CO)C(=O)c2cc(NC(=O)c3ccccc3)ccc2O1 do in these assays?
INS-1E ATP HTS: -11; T cruzi HTS: 63*

What do the screens show for `COc1ccc(S(=O)(=O)N(C)C[C@@H]2Oc3ncc(-c4cc5ccccc5o4)cc3C(=O)N([C@H](C)CO)C[C@@H]2C)cc1`?
INS-1E ATP HTS: -15; T cruzi HTS: 47; A1 apoptosis 2: 0

Assay outcomes: PubChem BioAssay, Broad Institute
